Data from ChEMBL document CHEMBL1158679, “Synthetic analogues of irlbacholine: a novel antifungal plant metabolite isolated from Irlbachia alata” (1999).
Values after ≈ are worked out from the molar mass of the structure shown.

Legend:
Type in all cases: functional
[1] = tested on: Cryptococcus neoformans; assay: Antifungal activity against Cryptococcus neoformans 96-69 by standard microdilution method
[2] = tested on: Cryptococcus neoformans; assay: Antifungal activity against Cryptococcus neoformans ATCC 36556 by standard microdilution method
Outline: (§1)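 Minimum inhibitory concentration measured by standard broth microdilution in 96-well microplates against the named yeast strain.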

[3] = tested on: Candida albicans; assay: Antifungal activity against Candida albicans B311 by standard microdilution method; outline: as §1
[4] = tested on: Candida albicans; assay: Antifungal activity against Candida albicans 572-27 by standard microdilution method; outline: as §1
[5] = tested on: Candida albicans; assay: Antifungal activity against Candida albicans ATCC 10259 by standard microdilution method; outline: as §1
[6] = tested on: Aspergillus fumigatus; assay: Antifungal activity against Aspergillus fumigatus ATCC 13073 by standard microdilution method
Outline: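 MIC read from a 96-well microplate broth microdilution run by the standard method, with Sabouraud dextrose broth as the medium for A. fumigatus ATCC 13073.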

O=P(O)(OCCBr)OCCCCCCCCCCCCCCCCOP(=O)(O)OCCBr was tested, and the MIC [1] was 125 µg/mL (≈ 198 µM), the MIC [2] was 62.5 µg/mL (≈ 98.8 µM) and the MIC [3] was 125 µg/mL (≈ 198 µM). It also gave an MIC [4] of 125 µg/mL (≈ 198 µM) and an MIC [5] of 62.5 µg/mL (≈ 98.8 µM).

O=P(O)(OCCBr)OCCCCCCCCCCCCCCCCCCCCCCOP(=O)(O)OCCBr showed an MIC [1] of 500 µg/mL (≈ 698 µM), an MIC [2] of 500 µg/mL (≈ 698 µM) and an MIC [4] of over 500 µg/mL. It also gave an MIC [5] of over 500 µg/mL.

O=P(OCCCCCCCCCCCCCCCCCCCCCCOP(=O)(Oc1ccccc1)Oc1ccccc1)(Oc1ccccc1)Oc1ccccc1 was tested, and the MIC [1] was 125 µg/mL (≈ 155 µM), the MIC [2] was 125 µg/mL (≈ 155 µM) and the MIC [3] was 250 µg/mL (≈ 310 µM). The MIC [4] was 250 µg/mL (≈ 310 µM), the MIC [6] was over 500 µg/mL and the MIC [5] was 125 µg/mL (≈ 155 µM).

In the case of OCCCCCCCCCCCCCCCCO, the MIC [1] is reported as 62.5 µg/mL (≈ 242 µM), the MIC [2] is reported as 62.5 µg/mL (≈ 242 µM) and the MIC [3] is reported as 250 µg/mL (≈ 967 µM). It also gave an MIC [4] of 250 µg/mL (≈ 967 µM), an MIC [6] of over 500 µg/mL and an MIC [5] of 125 µg/mL (≈ 484 µM).

For C[N+](C)(C)CCOP(=O)([O-])OCCCCCCCCCCCCCCCCCCCCCCOP(=O)([O-])OCC[N+](C)(C)C.Cl, the MIC [1] was 0.5 µg/mL, the MIC [2] was 0.04 µg/mL and the MIC [3] was 0.5 µg/mL. It also gave an MIC [4] of 0.5 µg/mL, an MIC [6] of 0.08 µg/mL and an MIC [5] of 1.25 µg/mL.

Work on C[N+](C)(C)CCOP(=O)([O-])OCCCCCCCCCCCCOP(=O)([O-])OCC[N+](C)(C)C yielded an MIC [1] of 250 µg/mL (≈ 469 µM), an MIC [2] of 250 µg/mL (≈ 469 µM) and an MIC [3] of 500 µg/mL (≈ 939 µM). The MIC [4] was 500 µg/mL (≈ 939 µM) and the MIC [5] was 500 µg/mL (≈ 939 µM).

With C[N+](C)(C)CCOP(=O)([O-])OCCCCCCCCCCCCCCOP(=O)([O-])OCC[N+](C)(C)C the MIC [1] was 250 µg/mL (≈ 446 µM), the MIC [2] was 250 µg/mL (≈ 446 µM) and the MIC [3] was 250 µg/mL (≈ 446 µM). For the same molecule, the MIC [4] was 250 µg/mL (≈ 446 µM) and the MIC [5] was 250 µg/mL (≈ 446 µM).

OCCCCCCCCCCCCCCCCCCCCCCO gave an MIC [1] of over 500 µg/mL, an MIC [2] of over 500 µg/mL and an MIC [3] of over 500 µg/mL. For the same molecule, the MIC [4] was over 500 µg/mL, the MIC [6] was over 500 µg/mL and the MIC [5] was over 500 µg/mL.

In the case of C[N+](C)(C)CCOP(=O)([O-])OCCCCCCCCCCCCCCCCCCOP(=O)([O-])OCC[N+](C)(C)C, the MIC [1] is reported as over 500 µg/mL, the MIC [2] is reported as 500 µg/mL (≈ 811 µM) and the MIC [4] is reported as over 500 µg/mL. The MIC [5] was over 500 µg/mL.

Molecule C[N+](C)(C)CCOP(=O)([O-])OCCCCCCCCCCCCCCCCOP(=O)([O-])OCC[N+](C)(C)C has an MIC [1] of 125 µg/mL (≈ 212 µM), an MIC [2] of 125 µg/mL (≈ 212 µM) and an MIC [3] of 250 µg/mL (≈ 425 µM). For the same molecule, the MIC [4] was 125 µg/mL (≈ 212 µM), the MIC [6] was 25 µg/mL (≈ 42.5 µM) and the MIC [5] was 125 µg/mL (≈ 212 µM).

With O=P(OCCCCCCCCCCCCCCCCOP(=O)(Oc1ccccc1)Oc1ccccc1)(Oc1ccccc1)Oc1ccccc1 the MIC [1] was 125 µg/mL (≈ 173 µM), the MIC [2] was 62.5 µg/mL (≈ 86.5 µM) and the MIC [3] was 250 µg/mL (≈ 346 µM). For the same molecule, the MIC [4] was 250 µg/mL (≈ 346 µM), the MIC [6] was over 500 µg/mL and the MIC [5] was 125 µg/mL (≈ 173 µM).

Work on C[N+](C)(C)CCOP(=O)([O-])OCCCCCCCCCCCCCCCCCCCCOP(=O)([O-])OCC[N+](C)(C)C yielded an MIC [1] of 15.6 µg/mL (≈ 24.2 µM), an MIC [2] of 15.6 µg/mL (≈ 24.2 µM) and an MIC [4] of over 500 µg/mL. It also gave an MIC [5] of over 500 µg/mL.

Molecule C[N+](C)(C)CCOP(=O)([O-])OCCCCCCCCCCCCCCCCCCCCCCCCOP(=O)([O-])OCC[N+](C)(C)C has an MIC [1] of 7.8 µg/mL (≈ 11.1 µM), an MIC [2] of 3.9 µg/mL (≈ 5.56 µM) and an MIC [3] of 62.5 µg/mL (≈ 89.2 µM). The MIC [4] was 62.5 µg/mL (≈ 89.2 µM) and the MIC [5] was 31.2 µg/mL (≈ 44.5 µM).

C[N+](C)(C)CCOP(=O)([O-])OCCCCCCCCCCCCCCCCCCCCCCOP(=O)([O-])OCC[N+](C)(C)C was tested, and the MIC [1] was 0.5 µg/mL (≈ 0.743 µM), the MIC [2] was 0.04 µg/mL (≈ 0.0594 µM) and the MIC [3] was 1 µg/mL (≈ 1.49 µM). For the same molecule, the MIC [4] was 1 µg/mL (≈ 1.49 µM), the MIC [6] was 0.08 µg/mL (≈ 0.119 µM) and the MIC [5] was 1.25 µg/mL (≈ 1.86 µM).

O=P(O)(O)OCCCCCCCCCCCCCCCCOP(=O)(O)O showed an MIC [1] of 125 µg/mL (≈ 299 µM), an MIC [2] of 62.5 µg/mL (≈ 149 µM) and an MIC [3] of 250 µg/mL (≈ 598 µM). The MIC [4] was 250 µg/mL (≈ 598 µM), the MIC [6] was over 500 µg/mL and the MIC [5] was 125 µg/mL (≈ 299 µM).

O=P(O)(O)OCCCCCCCCCCCCCCCCCCCCCCOP(=O)(O)O gave an MIC [1] of 125 µg/mL (≈ 249 µM), an MIC [2] of 62.5 µg/mL (≈ 124 µM) and an MIC [3] of 250 µg/mL (≈ 497 µM). The MIC [4] was 250 µg/mL (≈ 497 µM), the MIC [6] was over 500 µg/mL and the MIC [5] was 250 µg/mL (≈ 497 µM).

For CCCCCCCCCCCCCCCCCCCCCCOP(=O)(O)OCC[N+](C)(C)C.[Cl-], the MIC [1] was 500 µg/mL, the MIC [2] was 250 µg/mL and the MIC [3] was 500 µg/mL. It also gave an MIC [4] of 500 µg/mL and an MIC [5] of 500 µg/mL.

With C[N+](C)(C)CCOP(=O)(O)OCCCCCCCCCCCCCCCl.[Cl-] the MIC [1] was 0.5 µg/mL, the MIC [2] was 1 µg/mL and the MIC [3] was 7.8 µg/mL. The MIC [4] was 3.9 µg/mL and the MIC [5] was 7.8 µg/mL.

For C[N+](C)(C)CCOP(=O)(O)OCCCCCCCCCCCCCCCCCl.[Cl-], the MIC [1] was 0.5 µg/mL, the MIC [2] was 0.5 µg/mL and the MIC [3] was 1 µg/mL. The MIC [4] was 1 µg/mL, the MIC [6] was 3.1 µg/mL and the MIC [5] was 0.5 µg/mL.

CCCCCCCCCCCCCCCCOP(=O)(O)OCC[N+](C)(C)C.[Cl-] was tested, and the MIC [1] was 0.5 µg/mL, the MIC [2] was 0.5 µg/mL and the MIC [3] was 1 µg/mL. The MIC [4] was 1 µg/mL and the MIC [5] was 0.5 µg/mL.

For CCCCCCCCCCCCCCCCO [CETYL ALCOHOL], the MIC [1] was 125 µg/mL (≈ 516 µM), the MIC [2] was 62.5 µg/mL (≈ 258 µM) and the MIC [3] was 250 µg/mL (≈ 1030 µM). For the same molecule, the MIC [4] was 250 µg/mL (≈ 1030 µM), the MIC [6] was over 500 µg/mL and the MIC [5] was 125 µg/mL (≈ 516 µM).

CCCCCCCCCCCCCCCCOP(=O)(O)O [HEXADECYL DIHYDROGEN PHOSPHATE] was tested, and the MIC [1] was 62.5 µg/mL, the MIC [2] was 62.5 µg/mL and the MIC [3] was 250 µg/mL. It also gave an MIC [4] of 125 µg/mL, an MIC [6] of over 500 µg/mL and an MIC [5] of 250 µg/mL.
